Screen size: about 2,400 compounds; about 1,200 (50%) were called active. So high a share suggests a set chosen from earlier hits. Not all results are given here. Unmarked numbers belong to inactive results.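 Rule for the calls: active = activation above the run cutoff, the mean activation over all tested wells plus 3 SD (cut at about 12% in these data); inactive = the rest.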

The nature of the assay: calcium rise in parental Ga16 cells – cell-based, fluorescence, CHO-Ga16 parental line, counter-screen for hTAAR1 agonist project (AID 651787). As to conditions: Fluo-8 calcium fluorescence, at 3 µM, active compounds read high, normalized to maximal ATP response, DMSO zero. The essentials: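 System – parental CHO cells stably overexpressing Gα16, lacking hTAAR1 · Quantity – 750 cells per well · Doses – one dose of 3 µM (nominal) · Incubation – 17-24 h seeding, dye 75 min 37 °C, 30 min RT · Measured by – Fluo-8 calcium-dye fluorescence · Read-out basis – percent activation from max/basal fluorescence ratio · Benchmarks – DMSO (0%) and EC100 ATP (100%)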
As to `NC(=O)C1=C[C@H](c2csc3ccccc23)C[C@H](OCc2ccc(CO)cc2)O1`, the activation is 33.4% (active).

For `Oc1ccc2ccc3cccc[n+]3c2c1`, the activation was 126% (active).

As for `Cc1c(CNCCc2ccccc2)c(C(=O)O)c(C)n1-c1ccccc1`, the activation is 1.76%.

`Nc1c(NCCc2ccccc2)c2ccccc2oc1=O`: the activation is 6.54%.

Take `COc1ccc(C(N)c2csc(NC(=O)Nc3cccc(C(F)(F)F)c3)n2)cc1` (stereo not given): the activation is 22.4% (active).

Take `O=C(N[C@H](C(=O)N1CCC[C@H]1C(=O)NCCc1ccccc1Cl)c1ccccc1)c1ccccc1`: the activation was 1.78%.

For the compound `O=C1CCCC(O)=C1C=NCCc1ccccc1`, the activation was 5.18%.

With `C#CCOc1ccc(/C=C2/C(=O)NN(c3ccccc3)C2=O)cc1OC`, the activation is 45.9% (active).

As to `CCc1ccccc1S(=O)(=O)Cc1ccc(C(=O)NCCc2ccccc2)o1`, the activation was 5.88%.

In the case of `O=C(CNC(=O)c1ccccc1F)OCC(=O)c1c[nH]c2ccccc12`, the activation is 2.13%.

Take `O=C1CCCN2N=C(SCC(=O)Nc3ccc(Br)cc3)SC2=N1`: the activation was 8.82%.

With `Cc1cc(C)c2cc(C#N)c(N3CCNCC3)nc2c1`, the activation was -0.65%.

In the case of `CCCCCc1c(Cc2ccccc2)ncn1CCc1ccccc1OC`, the activation was 17% (active).

As for `CCCCCC(=O)NC(=S)NNC(=O)c1ccc([N+](=O)[O-])cc1`, the activation was 91.4% (active).

Regarding `O=C(Nc1ccc(F)cc1)Nc1nnc([C@H]2C[C@H](O)[C@@H](CO)O2)s1`, the activation is 4.42%.

`N#Cc1ccc(OCCCN2CCC(C(O)(c3ccccc3)c3ccccc3)CC2)c(F)c1`: the activation was 21.1% (active).

For the compound `COc1ccc(OC)c(NC(=S)N2CCc3ccccc3C2)c1`, the activation was 0.03%.

For `O=C(c1noc2c1CCCC2)N1CCc2ccccc2C1`, the activation was 3.31%.

With `CCc1ccc(-c2nn(-c3ccccc3)cc2CSC(=N)N)cc1`, the activation is 26.4% (active).

On to `c1ccc(Nc2nc(N3CCOCC3)c3ccccc3n2)cc1`, for which the activation is 14.2% (active).

In the case of `COc1ccc(CC(N)c2csc(NC(=O)Cc3ccccc3)n2)cc1` (stereo not given), the activation is 15.8% (active).

As for `NC(c1ccccc1)c1csc(NC(=O)Nc2cccc(C(F)(F)F)c2)n1` (stereo not given), the activation is 37% (active).

As to `CCCCCc1c(-c2cccc(Br)c2)ncn1CCc1ccccc1OC`, the activation is 10.8%.

`CC(=O)Nc1ccccc1Sc1ccc2c3c(cccc13)C(=O)N(c1ccc(C)cc1)C2=O`: the activation is 0.61%.

For `Nc1cccc2c1C(=O)N(Cc1nnc(-c3ccccc3Br)o1)C2=O`, the activation was 60.4% (active).

As for `COCCCn1c(Cc2csc(Nc3cccc(Cl)c3)n2)nnc1SCC(=O)OC1CCCCC1`, the activation is 3.91%.

In the case of `CSc1nc(N)c(C#N)c(-c2ccccc2Cl)c1C#N`, the activation was 54.2% (active).

Turning to `CN(C)c1ccc(/C=C2\NC(=S)N(Cc3ccccc3)C2=O)cc1`, the activation is 67.4% (active).

For `COc1cccc(N(CC(=O)N2CCc3ccccc3C2)S(C)(=O)=O)c1`, the activation is 1.72%.

Take `CCCn1c(O)c(CN2CCCC(C)C2)c(C)c(C#N)c1=O` (stereo not given): the activation was 4.14%.

Turning to `Cc1cc2nc3c(=O)[nH]c(=O)nc-3n(C[C@H](O)[C@H](O)[C@H](O)CO)c2cc1C`, the activation was 138% (active).

Consider `O=C(Cc1ccc(Cl)cc1)NC(=S)Nc1ccccc1O`, for which the activation is 103% (active).

In the case of `COc1ccc(C(=O)NNC(=S)NC(=O)c2ccccc2)cc1`, the activation was 94.4% (active).

Turning to `O=C(/C=C/[C@H]1O[C@@H](n2cnc3c(NC(=O)c4ccccc4)ncnc32)[C@H](O)[C@@H]1O)NCc1ccccc1`, the activation is 0.21%.

As for `S=C(NCCCc1cnc[nH]1)NCCCN(Cc1ccc(Cl)c(Cl)c1)c1ccc(Br)cn1`, the activation is 26.5% (active).

Turning to `S=C(Nc1ccc(Br)cc1)NC1CCN(Cc2ccccc2)CC1`, the activation is 22.9% (active).

With `CC(=O)Oc1ccc(Cn2c(C)c(C(=O)NCc3ccc(C#N)cc3)sc2=O)cc1`, the activation is 66.2% (active).

Take `CCCCCCCCCCOC(=O)Cn1c(COc2ccc(C)cc2)[n+](C)c2ccccc21`: the activation was 76.5% (active).

Turning to `O=C(O)C1CC=CCC1C(=O)NCCc1ccccc1` (stereo not given), the activation is 0.16%.

On to `Cc1cc(=O)oc2c(C)c(OCC(=O)NCCN3CCOCC3)ccc12`, for which the activation is 4.41%.

For the compound `O=C(Nc1ccc(Cl)cc1)N1CCc2[nH]c3ccccc3c2C1`, the activation is 1.95%.

On to `O=C(NCCc1ccccc1)/C(=C\c1ccc([N+](=O)[O-])cc1)NC(=O)c1ccccc1`, for which the activation was 2.11%.

On to `COc1cc(OC)cc(C(=O)N[C@H](C(=O)OCC(=O)NC(C)c2ccccc2)C(C)C)c1` (stereo not given in full), for which the activation was 24.2% (active).

In the case of `CCOC(=O)Cc1csc(NC(=O)Nc2ccccc2)n1`, the activation was 10.9%.

`CCC(c1nnnn1Cc1ccco1)N(CCc1ccccc1)Cc1cc2cccc(C)c2[nH]c1=O` (stereo not given): the activation was 8.41%.

Consider `COC(=O)c1[nH]c2cccc(C)c2c1NC(=O)CN1CCCc2ccccc21`, for which the activation is 11.5%.

Take `O=C(COC(=O)Cc1ccccc1F)NCCc1ccccc1`: the activation was 0.47%.

With `O=C(CSc1nc(-c2ccco2)cc(C(F)(F)F)n1)NCc1cccs1`, the activation was 0.35%.

`O=C(NNC(=S)NC(=O)c1cn(-c2ccccc2)nc1-c1ccccc1)c1ccncc1`: the activation was 79.1% (active).

Consider `Cc1ccccc1-c1nc(CS(=O)(=O)CC(=O)N2CCc3ccccc3C2)c(C)o1`, for which the activation is 5.05%.

Take `Cc1ccc(Sc2cc(N3CCOCC3)nc(-c3ccccc3)n2)cc1`: the activation is 4.27%.

Turning to `CN(C)CCCN(C(=O)c1ccc(S(=O)(=O)N2CCCc3ccccc32)cc1)c1nc2ccc(F)cc2s1`, the activation is 37.7% (active).

`CCCC1CCC(=NNC(=S)NCCc2ccccc2)CC1` (stereo not given): the activation was 14.1% (active).

Regarding `Cc1ccc(NC(=O)CCN2CCc3ccccc3C2)cc1`, the activation is 10.8%.

Consider `O=C(O)C1C2C=CC(O2)C1C(=O)NCCc1cccc(Cl)c1` (stereo not given), for which the activation is 2.07%.

`Nc1nnn(CC(=O)N/N=C/c2ccccc2)n1`: the activation is -0.59%.

As to `Cc1ccc(O)c(NC(=S)NC(=O)COc2ccc(Br)cc2)c1`, the activation was 101% (active).

Consider `CCC(C(=O)Nc1ccc(C(C)C)cc1)c1ccccc1` (stereo not given), for which the activation is 75.1% (active).

With `COc1ccc(Cl)cc1C(=O)NNC(=S)NC(=O)/C=C/c1ccco1`, the activation was 83.3% (active).

Regarding `CCc1c(-c2ccccc2OC)ncn1CCc1ccccc1OC`, the activation is 5.18%.

`Fc1ccc(NC(=S)N2CCc3[nH]c4ccccc4c3C2)cc1`: the activation was 11.5% (active).

As to `O=C(Nc1ccccc1)Nc1nnc(COc2ccccc2F)s1`, the activation is 8.56%.

`OC(CNCCc1ccc(Cl)cc1Cl)COc1ccccc1` (stereo not given): the activation was 17.8% (active).

For `CCCCOc1ccc(CSC(=N)N)cc1[N+](=O)[O-]`, the activation was 22.3% (active).

`Cc1ccc(Cl)cc1N1CCN(C(=O)c2cccc3c(=O)c(C)c(-c4ccccc4)oc23)CC1`: the activation is 78.9% (active).

`Cc1ccc(S(=O)(=O)N(CC(=O)N2CCc3ccccc3C2)c2cccc(Cl)c2)cc1`: the activation was -0.38%.

As to `COc1ccc2c(c1)OC(O)(C(F)(F)C(F)F)CC2=O` (stereo not given), the activation is 27.7% (active).

Regarding `CC(C)(C)CC(=O)Nc1nc(C(N)Cc2ccc(C(F)(F)F)cc2)cs1` (stereo not given), the activation was 79.7% (active).

In the case of `CCCCc1c(-c2ccc(Cl)cc2)ncn1CCc1ccccc1OC`, the activation is 16.1% (active).

For the compound `O=C(CCCN=C1NS(=O)(=O)c2ccccc21)OCC(=O)c1ccc(F)c(F)c1`, the activation is 51.3% (active).

As to `O=C(NCCc1ccccc1)Oc1ccc(Cl)cc1`, the activation is 1.7%.

As for `Cn1c(=O)c(=O)n(C)c2cc(S(=O)(=O)NCCc3ccccc3)ccc21`, the activation was 0.95%.

As to `Nc1cc(OC(=O)c2ccccc2Br)nn1S(=O)(=O)c1ccccc1`, the activation was 39.3% (active).

For the compound `CCCCCc1c(-c2ccc(OC)c(OC)c2)ncn1CCc1ccccc1OC`, the activation is 17.4% (active).

Turning to `Cc1ccn2c(=O)c(C(=O)NCCC3=CCCCC3)c(O)nc2c1`, the activation was 4.2%.

Take `CCCCc1c(-c2ccc(Br)cc2)ncn1CCc1ccccc1OC`: the activation was 13.2% (active).

Turning to `Nc1nonc1-n1nnc(C(=O)N/N=C/c2ccc(Cl)cc2)c1-c1ccc2c(c1)OCO2`, the activation is 92.4% (active).

Take `CCCCC(=O)NNC(=S)NC(=O)C(c1ccccc1)c1ccccc1`: the activation was 119% (active).

In the case of `O=C(Nc1ccncc1)Nc1ccc(F)cc1`, the activation is 4.69%.

On to `COc1cccc(-c2cnc(OC(C)(C)C)nc2OC(C)(C)C)c1`, for which the activation was 14.5% (active).

With `c1ccc(CCN2CN=C(Nc3nc4ccccc4o3)NC2)cc1`, the activation was 0.14%.

Turning to `NC(Cc1ccccc1)c1csc(Nc2cc(Oc3ccccc3)ncn2)n1` (stereo not given), the activation was 39% (active).

With `O=c1cnnc(Nc2ccccc2)[nH]1`, the activation is 4.92%.

Take `C[C@H](NC(=O)c1ccccc1)C(=O)OCC(=O)c1c[nH]c2ccccc12`: the activation is 0%.

In the case of `CC(NC(=O)c1cc(-c2ccccc2)on1)c1ccccc1` (stereo not given), the activation is 37.5% (active).

As to `CC(Oc1ccc2ccccc2c1)C(=O)NNC(=S)NC(=O)c1ccco1` (stereo not given), the activation is 75.1% (active).

With `O=C(Nc1cccc(NC(=O)c2ccc(Br)cc2)c1)c1ccccc1`, the activation is 5.7%.

`COc1cc(OC)c(-n2cc(-c3ccc(Cl)cc3)[nH]c2=O)cc1Cl`: the activation is 74.4% (active).

With `CN(C(=O)CN(CCO)CC(=O)N(C)C(C)(C)Cc1ccccc1)C(C)(C)Cc1ccccc1`, the activation is 84.7% (active).

As to `c1ccc2c(c1)OCC(CNc1ncnc3nc[nH]c13)O2` (stereo not given), the activation was 170% (active).

For `COc1ccc(NC(=O)C(=O)NCC(c2ccco2)N2CCc3ccccc3C2)cc1` (stereo not given), the activation was 0.06%.

`Cc1cccc(NC(=O)C(C)N2C(=O)C3C4CC(C(Br)C4Br)C3C2=O)c1` (stereo not given): the activation is 25.2% (active).

On to `O=C1C=C(c2ccc(Cl)cc2)C(=O)N1Nc1ccccc1`, for which the activation was 46% (active).

Consider `COc1ccc(C(=O)CN2C(=O)NC(C)(c3ccc(C)cc3)C2=O)cc1OC` (stereo not given), for which the activation is 20.1% (active).

For `CC(Oc1ccc(Cl)cc1)C(=O)OCC(=O)Nc1ncc(Cl)cc1Cl` (stereo not given), the activation was 14.9% (active).

The values are drawn from PubChem BioAssay AID651787 (The Scripps Research Institute Molecular Screening Center, 2012).
